≈ marks a conversion by molar mass, not a printed value. Calls of active or inactive are those of the source. The rule behind the calls is not given here.
Experiments:
[1] = tested on: Murine hepatitis virus; assay: Antiviral activity against murine hepatitis virus-A59 infected in BALB/c mouse assessed as alleviation of lymphocytes infiltration in lungs at 200 mg/kg, po administered once daily one hour post infection and measured after 3 days by H&E staining based analysis; format: functional, organism-based; conditions: time 3.0 day
Outline: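 In male BALB/c mice (3–4 weeks), MHV-A59 was given intranasally (30 μL, TCID50 = 10−7.125/100 μL). Oral dosing once daily in a Cremophor EL/PBS/DMSO vehicle began at 1 hpi and lasted four days. At 3 dpi, lungs and livers from 4 mice per group were fixed in zinc formalin and paraffin-embedded. Sections of about 4 μm were stained with H&E and examined at 200× and 400×.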

[2] = tested on: Feline infectious peritonitis virus; assay: Antiviral activity against Feline infectious peritonitis virus infected in CRFK cells assessed as reduction in viral copy pre-infected with cells for 1 hrs followed by compound addition and measured after 48 hrs by RT-qPCR analysis; format: functional, organism-based; conditions: Alphacoronavirus 1, CRFK
Outline: (§1)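 CRFK cells (CCoV, FIPV) or ST cells (TGEV) were grown in DMEM with 10% FBS at 37 °C, 5% CO2. At 80% confluence they were washed in serum-free medium and infected at MOI 0.01 for 1 h at 37 °C. Compounds were then added at 0.1–100 μmol/L, with DMSO as blank. After 48 h, cells and supernatants were analysed by qRT-PCR. Inhibition came from viral copy number, and EC50 from curve fitting.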

[3] = tested on: Murine hepatitis virus; assay: Antiviral activity against murine hepatitis virus-A59 infected in BALB/c mouse assessed as reduction in TNF-alpha production in lungs at 200 mg/kg, po administered once daily one hour post infection and measured after 3 days by ELISA analysis; format: functional, organism-based; conditions: time 3.0 day
Outline: (§2)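 MHV-A59 was inoculated intranasally into male BALB/c mice (30 μL, TCID50 = 10−7.125/100 μL), with oral dosing once daily from 1 hpi for four days. At 3 dpi, 0.1 g lung or liver from 4 mice per group was homogenized in 0.9 mL water at 4 °C and centrifuged. Supernatant IFN-β was read by ELISA; TNF-α, IFN-γ, IL-1β, IL-6 and CXCL10 by multi-analyte kit, with OD 450 nm against standards.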

[4] = tested on: Canine coronavirus; assay: Antiviral activity against Canine coronavirus infected in CRFK cells assessed as reduction in viral copy pre-infected with cells for 1 hrs followed by compound addition and measured after 48 hrs by RT-qPCR analysis; format: functional, organism-based; conditions: Alphacoronavirus 1, CRFK; outline: as §1
[5] = tested on: Murine hepatitis virus; assay: Antiviral activity against murine hepatitis virus-A59 infected in BALB/c mouse assessed as reduction in IL-1beta production in lungs at 200 mg/kg, po administered once daily one hour post infection and measured after 3 days by ELISA analysis; format: functional, organism-based; conditions: time 3.0 day; outline: as §2
[6] = tested on: Murine hepatitis virus; assay: Antiviral activity against murine hepatitis virus-A59 infected in BALB/c mouse assessed as reduction in TNF-alpha production in liver at 10 to 100 mg/kg, po administered once daily one hour post infection and measured after 3 days by ELISA analysis; format: functional, organism-based; conditions: dose 10-100 mg/kg, time 3.0 day; outline: as §2
[7] = Solubility of the compound; format: physicochemical
[8] = Drug distribution in BALB/c mouse lung assessed as hydrolyzed GS-441524 metabolite at 200 mg/kg, po administered as single dose and measured after 1 hrs by LC-MS/MS analysis; format: ADME, organism-based; conditions: in vivo

CC(C)Cc1ccc(C(C)C(=O)OC[C@H]2O[C@@](C#N)(c3ccc4c(N)ncnn34)[C@H](O)[C@@H]2O)cc1 (stereo partly drawn)
Activity [1]: Active
EC50 [2]: 7.34 µM
Activity [3]: Active
EC50 [4]: 1.41 µM
Activity [5]: Active
Activity [6]: Active
solubility [7]: 49.9 µM (≈ 23.9 µg/mL)
Drug uptake [8]: Active
